Results on six molecules are retold here after ChEMBL document CHEMBL5154773, “Development of Sulfamoylated 4-(1-Phenyl-1H-1,2,3-triazol-4-yl)phenol Derivatives as Potent Steroid Sulfatase Inhibitors for Efficient Treatment of Breast Cancer” (J Med Chem, 2022).

Activity calls are given as the source filed them. The rule behind the calls is not given here.

The target in data set [1] is T1, Steryl-sulfatase (Homo sapiens) (UniProt P08842).
T1 sequence (whole entry): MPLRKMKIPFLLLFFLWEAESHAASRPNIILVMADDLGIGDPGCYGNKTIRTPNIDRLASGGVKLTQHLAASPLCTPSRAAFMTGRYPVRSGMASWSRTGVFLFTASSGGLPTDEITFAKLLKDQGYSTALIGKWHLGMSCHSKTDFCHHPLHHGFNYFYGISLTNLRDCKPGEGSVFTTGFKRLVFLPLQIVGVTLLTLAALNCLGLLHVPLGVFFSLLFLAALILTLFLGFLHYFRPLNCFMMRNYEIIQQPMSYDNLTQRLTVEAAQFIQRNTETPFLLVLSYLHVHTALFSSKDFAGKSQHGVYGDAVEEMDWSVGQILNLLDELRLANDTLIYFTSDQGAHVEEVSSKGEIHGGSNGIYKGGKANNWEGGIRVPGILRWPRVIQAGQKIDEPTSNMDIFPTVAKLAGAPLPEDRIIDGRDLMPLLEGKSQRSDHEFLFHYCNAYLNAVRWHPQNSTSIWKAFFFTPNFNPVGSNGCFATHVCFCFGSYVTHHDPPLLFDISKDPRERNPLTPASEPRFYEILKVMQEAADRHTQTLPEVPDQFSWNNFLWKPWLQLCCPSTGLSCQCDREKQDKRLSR
In words: Inhibition of STS in human MCF7 cells assessed as residual enzyme activity using [3H]E1S as substrate at 100 nM incubated for 20 hrs by radioisotope cellular assay relative to control. It is filed as cell-based. The method, boiled down:
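MCF-7 cells were grown in DMEM with 10% FBS to 80% confluence, then seeded at 1 × 10⁵ cells/well. Cells were incubated 20 h at 37 °C, 5% CO₂, in serum-free medium with [³H]E1S (3 nM, 4 × 10⁴ Bq), with or without inhibitor at 100, 10 or 1 nM. The hydrolysis product in the collected medium was extracted into toluene and counted by scintillation. Run in triplicate.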

The nature of data set [2]: Toxicity in BALB/c mouse allografted with mouse 67NR cells assessed as effect on erythrocyte count at 50 mg/kg, po for 5 days a week. In kind it is organism-based. The settings on record: in vivo, 168 h, time 1 weeks.
For data set [3], the system named is Mus musculus. In words: In vivo inhibition of STS in BALB/c mouse allografted with mouse 67NR cells assessed as reduction in estradiol level in plasma at 50 mg/kg, po administered 5 days a week by ELISA. In kind it is functional, organism-based. The settings on record: time 1.0 weeks. In general terms: An ELISA detects its analyte on a solid surface through an enzyme-linked reagent.

Data set [4] can be described thus: Toxicity in BALB/c mouse assessed as toxic effects at 10 to 50 mg/kg, po for 5 days a week for 2 weeks. It is filed as organism-based. The settings on record: in vivo, 336 h, dose 10-50 mg/kg. The essentials: (§1)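 Female BALB/c mice, three per dose, received oral doses of 10 mg/kg/day, 5 days a week for 2 weeks. Later mice received 20 or 50 mg/kg. Body weight and general health, including feces, were followed. After cervical dislocation, liver, kidney and spleen were weighed, and liver, kidneys, intestines and spleen were assessed macroscopically.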

The nature of data set [5]: Toxicity in BALB/c mouse assessed as body weight loss at 10 to 50 mg/kg, po for 5 days a week for 2 weeks. The settings on record: in vivo, 336 h, dose 10-50 mg/kg. It is filed as organism-based. The essentials: as §1
Data set [6] is described as follows: Toxicity in BALB/c mouse assessed as change in feces consistency at 50 mg/kg, po for 5 days a week for 2 weeks. The settings on record: in vivo, 336 h. In kind it is organism-based. The method, boiled down: as §1
A short description of data set [7]: Toxicity in BALB/c mouse assessed as macroscopic changes in liver at 10 to 50 mg/kg, po for 5 days a week for 2 weeks. In kind it is organism-based. To be noted: in vivo, 336 h, dose 10-50 mg/kg. The essentials:
as §1

Data set [8] in a line: Toxicity in BALB/c mouse assessed as macroscopic changes in kidneys at 10 to 50 mg/kg, po for 5 days a week for 2 weeks. In kind it is organism-based. To be noted: in vivo, 336 h, dose 10-50 mg/kg. The method, boiled down: as §1
Data set [9] in a line: Toxicity in BALB/c mouse assessed as macroscopic changes in intestines at 10 to 50 mg/kg, po for 5 days a week for 2 weeks. In kind it is organism-based. To be noted: in vivo, 336 h, dose 10-50 mg/kg. The essentials:
as §1

Data set [10] in a line: Toxicity in BALB/c mouse assessed as macroscopic changes in spleen at 10 to 50 mg/kg, po for 5 days a week for 2 weeks. It is filed as organism-based. The settings on record: in vivo, 336 h, dose 10-50 mg/kg. The method, boiled down:
as §1

The nature of data set [11]: Toxicity in BALB/c mouse assessed as weight change of liver at 10 to 50 mg/kg, po for 5 days a week for 2 weeks. It is filed as organism-based. The settings on record: in vivo, 336 h, dose 10-50 mg/kg. The essentials:
as §1

Data set [12] is described as follows: Toxicity in BALB/c mouse assessed as weight change of kidney at 10 to 50 mg/kg, po for 5 days a week for 2 weeks. In kind it is organism-based. The settings on record: in vivo, 336 h, dose 10-50 mg/kg. The essentials: as §1
Data set [13] in a line: Toxicity in BALB/c mouse assessed as weight change of spleen at 10 to 50 mg/kg, po for 5 days a week for 2 weeks. In kind it is organism-based. The settings on record: in vivo, 336 h, dose 10-50 mg/kg. The essentials: as §1
Data set [14] in a line: Toxicity in BALB/c mouse assessed as maximum tolerated dose administered orally for 5 days a week. To be noted: in vivo, route po, time 1 weeks. The essentials: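 Female Balb/c mice, three per dose, were dosed per os, starting at 10 mg/kg/day and then at 20 and 50 mg/kg, 5 days a week for 2 weeks. Body weight and general health were followed. At autopsy, liver, kidney and spleen were weighed and examined macroscopically.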

Data set [15] is described as follows: Toxicity in BALB/c mouse allografted with mouse 67NR cells assessed as enlarged liver at 50 mg/kg, po for 5 days a week. It is filed as organism-based. To be noted: in vivo, 168 h, time 1 weeks.
Data set [16] in a line: Toxicity in BALB/c mouse allografted with mouse 67NR cells assessed as decrease in spleen weight at 50 mg/kg, po for 5 days a week. It is filed as organism-based. To be noted: in vivo, 168 h, time 1 weeks.
Data set [17] in a line: Toxicity in BALB/c mouse allografted with mouse 67NR cells assessed as decrease in lymphocyte count at 50 mg/kg, po for 5 days a week. It is filed as organism-based. The settings on record: in vivo, 168 h, time 1 weeks.
A short description of data set [18]: Toxicity in BALB/c mouse allografted with mouse 67NR cells assessed as increase in monocyte count at 50 mg/kg, po for 5 days a week. In kind it is organism-based. To be noted: in vivo, 168 h, time 1 weeks.
Data set [19] is described as follows: Toxicity in BALB/c mouse allografted with mouse 67NR cells assessed as increase in granulocyte count at 50 mg/kg, po for 5 days a week. In kind it is organism-based. The settings on record: in vivo, 168 h, time 1 weeks.
Data set [20] in a line: Toxicity in BALB/c mouse allografted with mouse 67NR cells assessed as effect on hemoglobin levels at 50 mg/kg, po for 5 days a week. In kind it is organism-based. To be noted: in vivo, 168 h, time 1 weeks.
Data set [21] is described as follows: Toxicity in BALB/c mouse allografted with mouse 67NR cells assessed as effect on hematocrit levels at 50 mg/kg, po for 5 days a week. It is filed as organism-based. The settings on record: in vivo, 168 h, time 1 weeks.
A short description of data set [22]: Toxicity in BALB/c mouse allografted with mouse 67NR cells assessed as increase in blood urea levels at 50 mg/kg, po for 5 days a week. It is filed as organism-based. The settings on record: in vivo, 168 h, time 1 weeks.
Data set [23] can be described thus: In vivo inhibition of STS in BALB/c mouse allografted with mouse 67NR cells assessed as residual enzyme activity in tumor lysates using [3H]E1S as substrate at 50 mg/kg, po for 5 days a week followed by incubation of tumor lysates with [3H]E1S for 3 hrs by radioisotope enzymatic assay (reference value: 100%). It is filed as functional, Neoplasm. The settings on record: time 1 weeks.

The nature of data set [24]: In vivo inhibition of STS in BALB/c mouse allografted with mouse 67NR cells assessed as residual enzyme activity in liver lysates using [3H]E1S as substrate at 50 mg/kg, po for 5 days a week followed by incubation of […] with [3H]E1S for 3 hrs by radioisotope enzymatic assay (reference value: 100%). In kind it is functional. The settings on record: time 1 weeks.

A short description of data set [25]: Toxicity in BALB/c mouse allografted with mouse 67NR cells assessed as body weight loss at 50 mg/kg, po for 5 days a week and measured 3 times a week relative to control. In kind it is organism-based. To be noted: in vivo, 168 h, time 1 weeks.
Data set [26] can be described thus: Toxicity in BALB/c mouse allografted with mouse 67NR cells assessed as increase in alanine aminotransferase levels in plasma at 50 mg/kg, po for 5 days a week. In kind it is organism-based. To be noted: in vivo, 168 h, time 1 weeks.
Data set [27] is described as follows: Antitumor activity against mouse 67NR cells allografted in BALB/c mouse assessed as tumor growth inhibition at 50 mg/kg, po for 5 days a week and measured 3 times a week relative to control. In kind it is functional. To be noted: 168 h, time 1 weeks, read-out: TGI. The essentials: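 Female BALB/c mice, 7–8 weeks old, received 1.5 × 10⁵ 67NR cells in 0.05 mL Hanks fluid into the mammary fat pad. At about 50 mm³ average tumor volume, mice were randomized to six groups of nine. Dosing was 50 mg/kg b.w. orally, 5 days a week, for 17 days of observation. Tumor volume was measured three times weekly. TGI was calculated from tumor volume versus the control group, using one-way ANOVA with Dunnett test.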

Take `NS(=O)(=O)Oc1ccc(-c2cn(-c3cccc(C(F)(F)F)c3)nn2)cc1`: the Activity in data set [1] was 1.3%.
By MTD is commonly meant the highest dose tested that stayed within the study's limit of toxicity. Regarding `NS(=O)(=O)Oc1ccc(-c2cn(-c3cccc(Cl)c3)nn2)cc1`, the Activity entry in data set [2] is given as “Non-Toxic”; in data set [4], “Non-Toxic”; in [5] it was “Non-Toxic”; in data set [6], “Toxic”; in data set [7], “Non-Toxic”; in [8] it was “Non-Toxic”. The Activity entry in [9], in [10], in data set [11], in data set [12], in data set [13] and in data set [15] was “Non-Toxic” in each case. For the same molecule, the Activity entry in data set [16] is “Toxic”; in data set [17] it was “Toxic”; in [18], “Toxic”; in [19] it was “Toxic”; in data set [20], “Non-Toxic”; in data set [21], “Non-Toxic”. Besides, the values for the Activity entry in [22], in data set [23] and in data set [24] were “Toxic”, 5.8% and 12.1%, respectively. Moreover, the inhibition entry in [3] is “Active”. Moreover, the MTD at 168 h in data set [14] came out at 50 mg/kg.
On to `NS(=O)(=O)Oc1ccc(-c2cn(-c3ccc(C(F)(F)F)cc3)nn2)cc1`, for which the Activity in data set [1] came to 2.9%.
With `NS(=O)(=O)Oc1ccc(-c2cn(-c3cccc(F)c3)nn2)cc1`, the Activity result in data set [2] was “Non-Toxic”; in [4], “Non-Toxic”; in data set [5], “Non-Toxic”; in data set [6], “Toxic”; in data set [7], “Non-Toxic”; in [8], “Non-Toxic”. In addition, the Activity result is listed as “Non-Toxic” in data set [9]; “Non-Toxic” in [10]; “Non-Toxic” in data set [11]; “Non-Toxic” in [12]; “Non-Toxic” in data set [13]; 4.5% in data set [25]. Also, the Activity result in data set [15], in data set [26], in data set [16], in data set [17], in data set [18] and in data set [19] was “Toxic” each time. The Activity entry is listed as “Non-Toxic” in data set [20]; “Non-Toxic” in [21]; “Toxic” in [22]; 5.2% in data set [23]; 13.6% in data set [24]. In addition, the inhibition entry in data set [3] is “Active”. In addition, the maximum tolerated dose (MTD) at 168 h in data set [14] is 50 mg/kg.
Regarding `NS(=O)(=O)Oc1ccc(-c2cn(-c3cc(Cl)cc(Cl)c3)nn2)cc1`, the Activity result in [2] was “Non-Toxic”; in data set [4], “Non-Toxic”; in [5], “Non-Toxic”; in data set [6], “Toxic”; in data set [7], “Non-Toxic”; in data set [8], “Non-Toxic”. For the same molecule, the Activity entry is “Non-Toxic” in data set [9]; “Non-Toxic” in data set [10]; “Non-Toxic” in data set [11]; “Non-Toxic” in data set [12]; “Non-Toxic” in data set [13]; “Toxic” in data set [15]. Besides, the Activity result is reported as “Toxic” in data set [16]; “Toxic” in data set [17]; “Toxic” in data set [18]; “Toxic” in [19]; “Non-Toxic” in data set [20]; “Non-Toxic” in data set [21]. The Activity entry in data set [22] is on record as “Toxic”; in data set [23], 5.1%; in data set [24] it was 14.5%. Further, in data set [3], the inhibition entry was “Active”. Further, in [14], the MTD at 168 h was found to be 50 mg/kg. Also, the inhibition in vivo at 50 mg/kg in data set [27] was 51%.
For the molecule `NS(=O)(=O)Oc1ccc(-c2cn(-c3ccc(F)cc3C(F)(F)F)nn2)cc1`, the Activity in data set [1] turned out to be 2.4%.
